This note sets out measurements from ChEMBL document CHEMBL1129598, “Design, synthesis, and in vitro evaluation of cyclic nitrones as free radical traps for the treatment of stroke” (J Med Chem, 1996).

Data set [1] is described as follows: In vitro inhibition of oxidation of soybean phosphatidylcholine liposomes using lipid peroxidation assay. The class given is functional, Glycine max. The method in brief:
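Soybean phosphatidylcholine liposomes were oxidised with an Fe²⁺/Fe³⁺ mixture to start peroxidation, with test agent present, and oxidation products were then analysed. A reference cyclic nitrone was run as an internal standard in each experiment. Runs were rejected if its value deviated by more than 15% from its established value.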

The nature of data set [2]: lipophilicity of the compound. The class given is physicochemical. As to conditions: reversed-phase HPLC. The method in brief:
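Lipophilicity was measured by reversed-phase HPLC as log k′_w. Samples at 0.5 mg/mL in MeOH were run on a C18 column (15 cm × 4.6 mm, 5 µm). Elution used 32–62% MeOH in pH 7.4 phosphate buffer, at three MeOH levels per compound.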

Consider `CC1(C)Cc2ccccc2C=[N+]1[O-]`, for which, in data set [1], the midpoint of inhibition, the IC50, lay at 1670 µM. In addition, in data set [2], the “Log K'W” value was 1.9.

Turning to `CC(C)(C)/[N+]([O-])=C/c1ccccc1`, in data set [1], the IC50 (commonly the concentration that gives 50% inhibition) amounted to 14300 µM.

As for `[O-][N+]1=Cc2ccccc2CCC12CCCCC2`, half-maximal inhibition in data set [1] (IC50) required 730 µM. Further, the “Log K'W” value in data set [2] stood at 2.99.

In turn, `CC1(C)c2cc(O)ccc2C=[N+]1[O-]` gave an IC50 in data set [1] of 810 µM. The “Log K'W” value in data set [2] amounted to 0.68.

In the case of `CC1(C)Cc2sccc2C=[N+]1[O-]`, in data set [1], half-maximal inhibition (IC50) was put at 1590 µM. The “Log K'W” value in data set [2] was 1.57.

With `[O-][N+]1=Cc2ccccc2CCC12CCOCC2`, the IC50 in data set [1] worked out at 310 µM. Also, in data set [2], the “Log K'W” value came out at 1.98.

With `COc1ccc2c(c1)C(C)(C)[N+]([O-])=C2`, the IC50 in data set [1] was 910 µM. The “Log K'W” value in data set [2] is given as 1.75.

The compound `CC1(C)Cc2ccoc2C=[N+]1[O-]` gave an IC50 in data set [1] of 1070 µM. Besides, the “Log K'W” value in data set [2] is 1.16.

The compound `CC1(C)Cc2c(ccc3ccccc23)C=[N+]1[O-]` yielded an IC50 in data set [1] of 100 µM. Moreover, in data set [2], the “Log K'W” value was determined as 2.67.

Take `CC1(C)Cc2ccsc2C=[N+]1[O-]`: the IC50 in data set [1] was 1720 µM. In addition, the “Log K'W” value in data set [2] came out at 1.47.

Consider `COc1cccc2c1C=[N+]([O-])C2(C)C`, for which the IC50 in data set [1] came out at 1090 µM. Further, the “Log K'W” value in data set [2] came out at 1.98.

With `CC1(C)c2ccccc2C=[N+]1[O-]`, the half-maximal inhibitory concentration (IC50) in data set [1] was 1360 µM. Besides, the “Log K'W” value in data set [2] is reported as 1.61.

In data set [1], `Cc1cc2c(c(C)c1O)CCC(C)(C)[N+]([O-])=C2` showed an IC50 of 22 µM. The “Log K'W” value in data set [2] was 2.29.

`CC1(C)Cc2ccc3ccccc3c2C=[N+]1[O-]` showed an IC50 in data set [1] of 69 µM. In addition, the “Log K'W” value in data set [2] amounted to 2.69.

`[O-][N+]1=Cc2ccccc2CC12CCOCC2`: in data set [1], the IC50 turned out to be 1240 µM. Also, the “Log K'W” value in data set [2] worked out at 1.65.

In data set [1], `Cc1cc2c(c(C)c1O)CC(C)(C)[N+]([O-])=C2` yielded an IC50 of 66 µM. Also, the “Log K'W” value in data set [2] came to 1.82.
